Article PMC2229322 (The Journal of General Physiology, 1996)

Legend:
[1] = system: cysteine mutants (380-398) of the S4-S5 linker, ShA Shaker K+ channel; experiment: Chemical modification of cysteine mutants of the S4-S5 linker; assay type: cell-based, Drosophila; details: positions with large current reduction
Method in brief: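 Cysteine-substituted channels in inside-out patches from transfected HEK293 cells, pH 7.4 solutions. Thiol reagents applied internally; completeness of modification followed by pulsing at 0.25 Hz. Conditions: MMTS 2 mM, 1 min; Ag+ 20 nM, 2 min; MTSEA 100 µM, 30 s.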

[2] = system: 381C ShA Shaker K+ channel; experiment: Chemical modification of 381C; assay type: cell-based, Drosophila; details: for slope (time constant x [MTSET]) of current reduction: 381C
Method in brief: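 Inside-out patches from transfected HEK293 cells; […] to 0 mV from -100 mV holding. Computer-controlled reagent pulses of 1 or 2 s began ~500 ms after step onset; sampled 5 kHz, filtered 1 kHz. Time axis normalised to reagent concentration; current reduction fitted to single exponentials. Frequency runs alternated -100 with 0 or +60 mV, equal time at each.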

[3] = system: 382C ShA Shaker K+ channel; experiment: Chemical modification of 382C; assay type: cell-based, Drosophila; details: vs 381C, toward more positive voltages (Fig. 7 C and E)
[4] = system: 391C Shaker K+ channel with intact N-type inactivation (Sh +); experiment: N-type inactivation of intact; assay type: cell-based, Drosophila; details: for effect of 391C modification on N-type inactivation current: voltage jump -80 to 0 mV, 50 ms, complete modification (Fig. 2)
Method in brief: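 Inside-out patches from HEK293 cells expressing channels with intact N-terminus, stepped -80 to 0 mV. Inactivation gate removed by internal trypsin perfusion. Traces normalised to the mean current of the last 20 ms after trypsin. Ag+ 20 nM for 2 min applied; completeness checked by pulsing at 0.25 Hz.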

[5] = system: 391C ShA Shaker K+ channel; experiment: Rate of chemical modification of 391C; assay type: cell-based, Drosophila; details: MTSET
[6] = target: E395C mutant Shaker K+ channel (Drosophila melanogaster, UniProt P08510, C301S/C308S/DEL6-46/E395C/T449V); experiment: Sensitivity of E395C to internal open channel blockers; assay type: cell-based; details: internal open channel blocker
Shaker K+ channel = details: intracellular application; ref Choi et al., 1991; cited from earlier work
K+ channels = experiment: Test of perfusion change by TEA blockade; assay type: cell-based; details: internal TEA; reflects time course of solution change by perfusion system
Method in brief: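 Rapid internal solution exchange on excised patches via a computer-controlled solenoid perfusion system. Exchange speed assessed by applying TEA.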

[7] = system: NH2-terminal deletion mutant Shaker K+ channel; details: ref Zagotta et al., 1990; cited from earlier work
[8] = Net charge of ball peptides; assay type: physicochemical; details: COOH terminal amidated, NH2 terminal positively charged

## C[N+](C)(C)CCSS(C)(=O)=O [MTSET, [(2-trimethylammoniuin)ethyl]methanethiosulfonate]
[1]
  reactivity of positions 389 and 397: only very slowly reactive
[2]; 50 10-ms pulses vs 5 100-ms pulses, -100 to 0 mV
  rate of modification of 381C with rapidly switching stimulus: about threefold faster
[2]; MTSET, 0 mV (Fig. 7B)
  slope (time constant x [MTSET]) of current reduction: 0.33 mM·s
[2]; MTSET, -120 mV (Fig. 7B)
  slope (time constant x [MTSET]) of current reduction: 2.47 mM·s
[2]; MTSET, Fig. 7 A and B
  current reduction by modification of 381C: > 80%
[3]
  shift of voltage dependence of gating and modification for 382C: ~ 50 mV
[4]
  effect of 391C modification on N-type inactivation current: parallel increase of the steady state and the peak current
[5]
  total current after modification of A391C: no reduction in the total current
[5]; Fig. 6C
  voltage dependence of modification rate of 391C: higher at positive voltages

## Trypsin
[4]; 0.0025% trypsin perfused on inside-out patch (Fig. 2A)
  effect of removing the inactivation gate: larger non-inactivated current level

## CC[N+](CC)(CC)CC [TEA, tetraethylammonium]
[6]
  affinity of E395C mutant compared with wild-type channel: reduced fourfold
Shaker K+ channel
  effect on N-type inactivation: slows down N-type inactivation
K+ channels
  time constant of TEA blockade observed: ~ 10 ms

## CSS(C)(=O)=O [MMTS, Methyl methanethiosulfonate]
[4]
  effect of 391C modification on N-type inactivation current: increase in the steady- state current level without much change in the peak current

## CCCCCCCCCC[N+](CC)(CC)CC [C10-TEA, de- cyltriethylammonium]
[6]
  affinity of E395C mutant compared with wild-type channel: reduced fourfold

## CC[N+](CC)(CC)CCSS(C)(=O)=O [MTSTEA, [(2-triethylammonium)ethyl] methanethiosulfonate]
[4]
  effect of 391C modification on N-type inactivation current: qualitatively similar results

## MAAVAGLYGLGEDRQHRKKQ [Shaker ball peptide]
[7]
  reconstitution of fast inactivation by intracellular application: effectively reconsti- tuted
[8]
  net charge: +3

## [Ag+] [Ag+, silver]
[4]; Ag+ 20 nM for 2 min (Fig. 2)
  additional effect of 391C modification on tethered ball: additional ef- fect on the association rate
[4]
  effect of 391C modification on N-type inactivation current: increase in the steady- state current level without much change in the peak current
